Experimental data from ChEMBL document CHEMBL3352339, “Implications of N-capped urea/thiourea and C-capped 3-(1-piperazinyl)-1,2-benzisothiazole with bridging Gly-Val/Phe-Gly-Val-Pro as therapeutic targets” (Eur J Med Chem, 2014).
pIC50: −log10 of the molar value. In brackets after ≈: the same amount, converted by molar mass. Starred links: 1 amine or outer side, 2 acyl side, 3 side chain; linkers in the order of their positions; H or OH if unused. Residues, ends and D or L forms follow the SMILES beside them. *: point of attachment. Thiocarbamoyl(4-MeOPh) = COc1ccc(NC(=S)*)cc1; NH(4-MeO-phenyl) = COc1ccc(N*)cc1; X1 = c1ccc2c(N3CCN(*)CC3)nsc2c1; NH(3-MeOPh) = COc1cccc(N*)c1; X4 = COc1cccc(NC(=S)*)c1; X5 = COc1ccccc1NC(=S)*; Boc = CC(C)(C)OC(=O)*; CO = O=C([*:1])[*:2]; X6 = Fc1cccc(N*)c1; X3 = COc1ccccc1N*

Experiments:
Fusarium oxysporum [1] = assay: Antifungal activity against Fusarium oxysporum at 50 ug/mL incubated for 3 days by agar well diffusion method; format: functional; conditions: 72 h, read-out: IZ
Summary of the method: (§1)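 Fungal growth inhibition measured by agar well diffusion, with bavistin as the reference. Records the mean inhibition-zone diameter (mm) around each well.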

[2] = Antiglycation activity using bovine serum albumin incubated at 37 degC for 7 days by spectrofluorimetry; format: physicochemical
Summary of the method: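 Glycation of bovine serum albumin, with rutin as the reference standard. IC50 values are averages of triplicate runs.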

Urease = Urease (Canavalia ensiformis, UniProt P07374); assay: Inhibition of jack bean urease assessed as reduction in ammonia production incubated at 30 degC for 15 mins by indophenol method
Summary of the method: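 Inhibition of jack bean urease, with thiourea as the reference standard. IC50 values are the average of triplicate runs.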

[3] = Inhibition of sheep stomach parietal cells gastric H+/K+-ATPase activity assessed as reduction in inorganic phosphorus production by Fiske Subbarow's method; format: tissue-based, Ovis aries; conditions: for pIC50: read-out: IC50
Summary of the method: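 Inhibition of purified H+/K+-ATPase, with omeprazole as the reference. IC50 is the mean of triplicate runs.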

Escherichia coli = assay: Antibacterial activity against Escherichia coli at 50 ug/mL incubated for 24 hrs by agar well diffusion method; format: functional; conditions: read-out: IZ
Summary of the method: (§2)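 Agar well diffusion against the bacterial isolate, with streptomycin as the reference drug. Read-out is the average diameter (mm) of the growth-inhibition zone around the well.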

Xanthomonas oryzae = assay: Antibacterial activity against Xanthomonas oryzae at 50 ug/mL incubated for 24 hrs by agar well diffusion method; format: functional; conditions: read-out: IZ
Staphylococcus = assay: Antibacterial activity against Coagulase positive Staphylococcus at 50 ug/mL incubated for 24 hrs by agar well diffusion method; format: functional; conditions: read-out: IZ; summary of the method: as §2
Aspergillus flavus [4] = assay: Antifungal activity against Aspergillus flavus at 50 ug/mL incubated for 3 days by agar well diffusion method; format: functional; conditions: 72 h, read-out: IZ; summary of the method: as §1
Aspergillus niger [5] = assay: Antifungal activity against Aspergillus niger at 50 ug/mL incubated for 3 days by agar well diffusion method; format: functional; conditions: 72 h, read-out: IZ; summary of the method: as §1
Fusarium verticillioides [6] = assay: Antifungal activity against Fusarium moniliforme at 50 ug/mL incubated for 3 days by agar well diffusion method; format: functional; conditions: 72 h, read-out: IZ; summary of the method: as §1
Fusarium verticillioides [7] = assay: Antifungal activity against Fusarium moniliforme incubated for 48 to 72 hrs by agar microdilution method; format: functional
Summary of the method: (§3)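 MIC by microdilution against the fungal strain, limited to compounds showing significant zones in the diffusion assay. Bavistin was used as the reference.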

Fusarium oxysporum [8] = assay: Antifungal activity against Fusarium oxysporum incubated for 48 to 72 hrs by agar microdilution method; format: functional; summary of the method: as §3
Aspergillus flavus [9] = assay: Antifungal activity against Aspergillus flavus incubated for 48 to 72 hrs by agar microdilution method; format: functional; summary of the method: as §3
Aspergillus niger [10] = assay: Antifungal activity against Aspergillus niger incubated for 48 to 72 hrs by agar microdilution method; format: functional; summary of the method: as §3

Chain of Urease (P07374 whole entry): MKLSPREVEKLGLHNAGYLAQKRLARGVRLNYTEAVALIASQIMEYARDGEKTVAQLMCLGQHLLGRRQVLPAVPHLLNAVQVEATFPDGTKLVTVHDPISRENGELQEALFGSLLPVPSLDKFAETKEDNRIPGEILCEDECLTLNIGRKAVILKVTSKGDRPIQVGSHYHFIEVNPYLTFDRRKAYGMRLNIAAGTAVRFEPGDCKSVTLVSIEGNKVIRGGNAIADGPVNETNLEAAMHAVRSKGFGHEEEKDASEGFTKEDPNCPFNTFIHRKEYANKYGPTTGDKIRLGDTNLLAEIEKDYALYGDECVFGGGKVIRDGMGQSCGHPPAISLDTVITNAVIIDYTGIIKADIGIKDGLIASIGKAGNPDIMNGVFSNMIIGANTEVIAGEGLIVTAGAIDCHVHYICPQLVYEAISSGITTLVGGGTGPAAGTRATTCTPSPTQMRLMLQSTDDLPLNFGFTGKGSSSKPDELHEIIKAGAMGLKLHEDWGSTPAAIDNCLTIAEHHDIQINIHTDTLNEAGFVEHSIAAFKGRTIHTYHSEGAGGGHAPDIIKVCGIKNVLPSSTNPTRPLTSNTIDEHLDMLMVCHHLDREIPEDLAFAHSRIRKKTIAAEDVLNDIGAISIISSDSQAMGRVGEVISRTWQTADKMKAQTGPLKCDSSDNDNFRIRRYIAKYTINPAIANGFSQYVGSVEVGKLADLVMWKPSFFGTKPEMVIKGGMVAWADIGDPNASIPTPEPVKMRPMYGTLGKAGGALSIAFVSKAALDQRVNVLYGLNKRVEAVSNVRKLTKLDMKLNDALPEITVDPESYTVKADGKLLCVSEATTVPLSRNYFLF

SMILES | zone of inhibition at 50 µg/mL (Fusarium oxysporum [1]) | pIC50 [2] | pIC50 (Urease) | IC50 [3] | zone of inhibition at 50 µg/mL (Escherichia coli) | zone of inhibition at 50 µg/mL (Xanthomonas oryzae) | zone of inhibition at 50 µg/mL (Staphylococcus) | zone of inhibition at 50 µg/mL (Aspergillus flavus [4]) | zone of inhibition at 50 µg/mL (Aspergillus niger [5]) | zone of inhibition at 50 µg/mL (Fusarium verticillioides [6]) | pIC50 [3] | MIC (Fusarium verticillioides [7]) | MIC (Fusarium oxysporum [8]) | MIC (Aspergillus flavus [9]) | MIC (Aspergillus niger [10])
CC(C)[C@H](NC(=O)CNC(=O)[C@H](Cc1ccccc1)NC(=O)CNC(=O)OC(C)(C)C)C(=O)N1CCC[C@H]1C(=O)N1CCN(c2nsc3ccccc23)CC1 (Boc-GFGVP-X1) | 7 mm | 3.63 | 3.59 | Not Active | 8 mm | 7 mm | 6 mm | 7 mm | 6 mm | 7 mm | – | – | – | – | –
COc1cccc(NC(=S)NCC(=O)N[C@@H](Cc2ccccc2)C(=O)NCC(=O)N[C@H](C(=O)N2CCC[C@H]2C(=O)N2CCN(c3nsc4ccccc34)CC2)C(C)C)c1 (X4-GFGVP-X1) | 23 mm | 4.70 | 4.72 | – | 21 mm | 19 mm | 20 mm | 23 mm | 24 mm | 24 mm | 4.42 | – | – | – | –
COc1cccc(NC(=S)NCC(=O)N[C@H](C(=O)NCC(=O)N[C@H](C(=O)N2CCC[C@H]2C(=O)N2CCN(c3nsc4ccccc34)CC2)C(C)C)C(C)C)c1 (X4-GVGVP-X1) | 19 mm | 4.64 | 4.64 | – | 17 mm | 16 mm | 18 mm | 18 mm | 16 mm | 19 mm | 4.44 | – | – | – | –
COc1ccccc1NC(=S)NCC(=O)N[C@@H](Cc1ccccc1)C(=O)NCC(=O)N[C@H](C(=O)N1CCC[C@H]1C(=O)N1CCN(c2nsc3ccccc23)CC1)C(C)C (X5-GFGVP-X1) | 24 mm | 4.72 | 4.74 | – | 24 mm | 22 mm | 24 mm | 25 mm | 24 mm | 26 mm | 4.34 | – | – | – | –
COc1ccccc1NC(=S)NCC(=O)N[C@H](C(=O)NCC(=O)N[C@H](C(=O)N1CCC[C@H]1C(=O)N1CCN(c2nsc3ccccc23)CC1)C(C)C)C(C)C (X5-GVGVP-X1) | 22 mm | 4.70 | 4.70 | – | 21 mm | 19 mm | 20 mm | 22 mm | 20 mm | 23 mm | 4.40 | – | – | – | –
COc1cccc(NC(=O)NCC(=O)N[C@@H](Cc2ccccc2)C(=O)NCC(=O)N[C@H](C(=O)N2CCC[C@H]2C(=O)N2CCN(c3nsc4ccccc34)CC2)C(C)C)c1 ({NH(3-MeOPh)-CO}-GFGVP-X1) | 22 mm | 4.64 | 4.64 | – | 19 mm | 18 mm | 20 mm | 21 mm | 20 mm | 22 mm | 4.32 | – | – | – | –
COc1cccc(NC(=O)NCC(=O)N[C@H](C(=O)NCC(=O)N[C@H](C(=O)N2CCC[C@H]2C(=O)N2CCN(c3nsc4ccccc34)CC2)C(C)C)C(C)C)c1 ({NH(3-MeOPh)-CO}-GVGVP-X1) | 18 mm | 4.60 | 4.60 | – | 15 mm | 13 mm | 14 mm | 17 mm | 15 mm | 18 mm | 4.42 | – | – | – | –
COc1ccc(NC(=O)NCC(=O)N[C@@H](Cc2ccccc2)C(=O)NCC(=O)N[C@H](C(=O)N2CCC[C@H]2C(=O)N2CCN(c3nsc4ccccc34)CC2)C(C)C)cc1 ({NH(4-MeO-phenyl)-CO}-GFGVP-X1) | 27 mm | 4.72 | 4.77 | – | 26 mm | 23 mm | 26 mm | 28 mm | 28 mm | 29 mm | 4.42 | – | – | – | –
COc1ccc(NC(=O)NCC(=O)N[C@H](C(=O)NCC(=O)N[C@H](C(=O)N2CCC[C@H]2C(=O)N2CCN(c3nsc4ccccc34)CC2)C(C)C)C(C)C)cc1 ({NH(4-MeO-phenyl)-CO}-GVGVP-X1) | 28 mm | 4.68 | 4.68 | – | 23 mm | 22 mm | 22 mm | 26 mm | 24 mm | 24 mm | 4.47 | – | – | – | –
COc1ccc(NC(=S)NCC(=O)N[C@@H](Cc2ccccc2)C(=O)NCC(=O)N[C@H](C(=O)N2CCC[C@H]2C(=O)N2CCN(c3nsc4ccccc34)CC2)C(C)C)cc1 ({Thiocarbamoyl(4-MeOPh)}-GFGVP-X1) | 29 mm | 4.80 | 4.82 | – | 28 mm | 26 mm | 28 mm | 29 mm | 30 mm | 31 mm | 4.47 | – | – | – | –
COc1ccc(NC(=S)NCC(=O)N[C@H](C(=O)NCC(=O)N[C@H](C(=O)N2CCC[C@H]2C(=O)N2CCN(c3nsc4ccccc34)CC2)C(C)C)C(C)C)cc1 ({Thiocarbamoyl(4-MeOPh)}-GVGVP-X1) | 26 mm | 4.74 | 4.74 | – | 24 mm | 25 mm | 24 mm | 25 mm | 24 mm | 26 mm | 4.49 | – | – | – | –
COc1ccccc1NC(=O)NCC(=O)N[C@@H](Cc1ccccc1)C(=O)NCC(=O)N[C@H](C(=O)N1CCC[C@H]1C(=O)N1CCN(c2nsc3ccccc23)CC1)C(C)C ({X3-CO}-GFGVP-X1) | 23 mm | 4.66 | 4.68 | – | 23 mm | 22 mm | 23 mm | 25 mm | 24 mm | 26 mm | 4.27 | – | – | – | –
COc1ccccc1NC(=O)NCC(=O)N[C@H](C(=O)NCC(=O)N[C@H](C(=O)N1CCC[C@H]1C(=O)N1CCN(c2nsc3ccccc23)CC1)C(C)C)C(C)C ({X3-CO}-GVGVP-X1) | 21 mm | 4.62 | 4.66 | – | 19 mm | 18 mm | 19 mm | 21 mm | 23 mm | 23 mm | 4.34 | – | – | – | –
CC(C)[C@H](NC(=O)CNC(=O)[C@H](Cc1ccccc1)NC(=O)CNC(=O)Nc1cccc(F)c1)C(=O)N1CCC[C@H]1C(=O)N1CCN(c2nsc3ccccc23)CC1 ({X6-CO}-GFGVP-X1) | 29 mm | 4.30 | 4.37 | – | 28 mm | 26 mm | 29 mm | 29 mm | 30 mm | 31 mm | 4.04 | – | – | – | –
CC(C)[C@H](NC(=O)CNC(=O)Nc1cccc(F)c1)C(=O)NCC(=O)N[C@H](C(=O)N1CCC[C@H]1C(=O)N1CCN(c2nsc3ccccc23)CC1)C(C)C ({X6-CO}-GVGVP-X1) | 24 mm | 4.28 | 4.36 | – | 24 mm | 22 mm | 23 mm | 25 mm | 27 mm | 27 mm | 4.06 | – | – | – | –
COC(=O)Nc1nc2ccccc2[nH]1 [CARBENDAZIM] | 13 mm | – | – | – | – | – | – | 13 mm | 14 mm | 15 mm | – | 20 µg/mL (≈ 105 µM) | 24 µg/mL (≈ 126 µM) | 24 µg/mL (≈ 126 µM) | 22 µg/mL (≈ 115 µM)
C[C@@H]1O[C@@H](OC[C@H]2O[C@@H](Oc3c(-c4ccc(O)c(O)c4)oc4cc(O)cc(O)c4c3=O)[C@H](O)[C@@H](O)[C@@H]2O)[C@H](O)[C@H](O)[C@H]1O [RUTIN] | – | 4.38 | – | – | – | – | – | – | – | – | – | – | – | – | –
